One experiment has as its system KB. Put plainly: Cytotoxicity against human KB cells assessed as growth inhibition after 72 hrs by SRB assay. It is filed as functional. The following applies: Homo sapiens, KB, 72 h; read-out: ED50 (the source's name). The procedure, abridged:
(§1)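 Sulforhodamine B assay run by NCI-validated procedure. Cells grown at 37 °C under humidified 5% CO2 in RPMI-1640 with 25 mM HEPES, […] (w/v) sodium bicarbonate, 10% (v/v) FBS and 100 μg/mL kanamycin. Compounds came from DMSO stocks, with final DMSO ≤ 1% (v/v). Continuous exposure for 72 h. ED50 (μg/mL, 50% cell-number reduction) interpolated from dose-response data. Triplicate tests. Doxorubicin served as positive control.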
(In SRB staining, fixed cells bind dye roughly in proportion to their protein.)

The test system of a further experiment is PC-3. Put plainly: Cytotoxicity against human PC3 cells assessed as growth inhibition after 72 hrs by SRB assay. It is filed as functional. As to conditions: Homo sapiens, PC-3, 72 h; read-out: ED50 (the source's name). The procedure, abridged: as §1
Experiment [1] can be described thus: Cytotoxicity against human […] cells assessed as growth inhibition after 72 hrs by SRB assay. Format: functional. The following applies: Homo sapiens, HCT9, 72 h; read-out: ED50 (the source's name). The procedure, abridged:
as §1

The nature of experiment [2]: Cytotoxicity against human U87MG cells assessed as growth inhibition after 72 hrs by SRB assay. It is filed as functional, U-87MG ATCC. The following applies: Homo sapiens, U-87 MG, 72 h; read-out: ED50 (the source's name). The procedure, abridged:
as §1

For a further experiment, the system named is 1A9. Put plainly: Cytotoxicity against human 1A9 cells assessed as growth inhibition after 72 hrs by SRB assay. Format: functional. The following applies: Homo sapiens, 1A9, 72 h; read-out: ED50 (the source's name). The procedure, abridged: as §1
The next experiment deals with SK-MEL-2. The experiment is described as follows: Cytotoxicity against human SK-MEL-2 cells assessed as growth inhibition after 72 hrs by SRB assay. Format: functional. The following applies: Homo sapiens, SK-MEL-2, 72 h; read-out: ED50 (the source's name). Put shortly:
as §1

A short description of experiment [3]: Cytotoxicity against human KBVIN cells assessed as growth inhibition after 72 hrs by SRB assay. It is filed as functional. As to conditions: Homo sapiens, KBVIN, 72 h; read-out: ED50 (the source's name). The procedure, abridged:
as §1

For the next experiment, the system named is A549. The experiment is described as follows: Cytotoxicity against human A549 cells assessed as growth inhibition after 72 hrs by SRB assay. As to conditions: Homo sapiens, A549, 72 h; read-out: ED50 (the source's name). Format: functional. Put shortly: as §1
A further experiment deals with CAKI-1. Put plainly: Cytotoxicity against human CAKI-1 cells assessed as growth inhibition after 72 hrs by SRB assay. It is filed as functional. The following applies: Homo sapiens, CAKI-1, 72 h; read-out: ED50 (the source's name). The procedure, abridged:
as §1

The next experiment has as its system MCF7. The experiment is described as follows: Cytotoxicity against human MCF7 cells assessed as growth inhibition after 72 hrs by SRB assay. It is filed as functional. As to conditions: Homo sapiens, MCF7, 72 h; read-out: ED50 (the source's name). The procedure, abridged: as §1

Values after ≈ are worked out from the molar mass of the structure shown.

As to `C[C@@H]1O[C@H](O[C@H]2CC[C@@]3(C(=O)O[C@@H]4O[C@H](CO)[C@@H](O)[C@H](O)[C@H]4O)[C@H](CC[C@@H]4[C@@H]3CC[C@]3(C)[C@@H](C5=CC(=O)OC5)CC[C@]43O)C2)[C@H](O)[C@H](O)[C@H]1O` [ANTIAROSIDE F], the EC50 with KB stood at 1.8 µg/mL (≈ 2.53 µM); in the experiment with PC-3 it was 0.89 µg/mL (≈ 1.25 µM); in experiment [1], 3.4 µg/mL (≈ 4.77 µM); in [2], 4.5 µg/mL (≈ 6.31 µM); in the experiment with 1A9, 0.97 µg/mL (≈ 1.36 µM); in the experiment on SK-MEL-2, 0.32 µg/mL (≈ 0.449 µM). Further, the EC50 in experiment [3] came out at 2.2 µg/mL (≈ 3.09 µM); in the experiment on A549, 0.54 µg/mL (≈ 0.758 µM); in the experiment on CAKI-1, 1.2 µg/mL (≈ 1.68 µM); in the experiment with MCF7, 1.3 µg/mL (≈ 1.82 µM).

Take `C[C@H]1O[C@H](O[C@H]2CC[C@]3(C(=O)O)[C@H]4C[C@@H](O)[C@]5(C)[C@@H](C6=CC(=O)OC6)CC[C@]5(O)[C@@H]4CC[C@]3(O)C2)[C@H](O)[C@H](O)[C@H]1O` [ANTIAROSIDE H]: the EC50 in the experiment on KB is 5.9 µg/mL (≈ 10.1 µM); in the experiment with PC-3, 1.8 µg/mL (≈ 3.09 µM); in [1] it was 2.5 µg/mL (≈ 4.29 µM); in experiment [2] it was 7.3 µg/mL (≈ 12.5 µM); in the experiment with 1A9, 1.4 µg/mL (≈ 2.4 µM); with SK-MEL-2 it was 1.3 µg/mL (≈ 2.23 µM). The EC50 came out at 7.1 µg/mL (≈ 12.2 µM) in [3], 0.76 µg/mL (≈ 1.3 µM) in the experiment with A549, 1.5 µg/mL (≈ 2.57 µM) with CAKI-1 and 3.1 µg/mL (≈ 5.32 µM) in the experiment on MCF7.

Regarding `C[C@@H]1O[C@H](O[C@H]2CC[C@@H]3[C@H]4CC[C@]5(C)[C@@H](C6=CC(=O)OC6)CC[C@]5(O)[C@@H]4CC[C@]3(O)C2)[C@H](O)[C@H](O)[C@H]1O` [ANTIAROSIDE I], the EC50 in the experiment with KB stood at 2 µg/mL (≈ 3.83 µM); in the experiment with PC-3, 0.9 µg/mL (≈ 1.72 µM); in experiment [1] it was 2.9 µg/mL (≈ 5.55 µM); in [2], 3.6 µg/mL (≈ 6.89 µM); in the experiment with 1A9, 0.83 µg/mL (≈ 1.59 µM); in the experiment on SK-MEL-2, 0.3 µg/mL (≈ 0.574 µM). Besides, the EC50 amounted to 2.3 µg/mL (≈ 4.4 µM) in experiment [3], 0.36 µg/mL (≈ 0.689 µM) in the experiment on A549, 1.1 µg/mL (≈ 2.1 µM) in the experiment on CAKI-1 and 1.3 µg/mL (≈ 2.49 µM) in the experiment with MCF7.

`C[C@@H]1O[C@@H](O[C@H]2CC[C@]3(C=O)[C@H]4CC[C@]5(C)[C@@H](C6=CC(=O)OC6)CC[C@]5(O)[C@@H]4CC[C@]3(O)C2)[C@H](O)[C@H](O)[C@H]1O` [CONVALLATOXIN]: the EC50 amounted to 0.014 µg/mL (≈ 0.0254 µM) with KB; 0.094 µg/mL (≈ 0.171 µM) in the experiment on PC-3; 0.0014 µg/mL (≈ 0.00254 µM) in [1]; 0.014 µg/mL (≈ 0.0254 µM) in experiment [2]; 0.03 µg/mL (≈ 0.0545 µM) with 1A9; 0.0013 µg/mL (≈ 0.00236 µM) in the experiment with SK-MEL-2. The EC50 in experiment [3] came out at 0.013 µg/mL (≈ 0.0236 µM); in the experiment on A549, 0.0027 µg/mL (≈ 0.0049 µM); in the experiment on CAKI-1 it was 0.0031 µg/mL (≈ 0.00563 µM); in the experiment on MCF7, 0.0065 µg/mL (≈ 0.0118 µM).

Consider `C[C@@H]1O[C@H](O[C@H]2CC[C@]3(CO)[C@H]4CC[C@]5(C)[C@@H](C6=CC(=O)OC6)CC[C@]5(O)[C@@H]4CC[C@]3(O)C2)[C@H](O)[C@H](O)[C@H]1O` [CONVALLATOXOL], for which the EC50 with KB was 0.025 µg/mL (≈ 0.0452 µM); in the experiment on PC-3, 0.013 µg/mL (≈ 0.0235 µM); in experiment [1], 0.02 µg/mL (≈ 0.0362 µM); in experiment [2], 0.036 µg/mL (≈ 0.0651 µM); in the experiment on 1A9, 0.0076 µg/mL (≈ 0.0138 µM); with SK-MEL-2 it was 0.014 µg/mL (≈ 0.0253 µM). Further, the EC50 in experiment [3] was 0.014 µg/mL (≈ 0.0253 µM); in the experiment with A549 it was 0.004 µg/mL (≈ 0.00724 µM); with CAKI-1, 0.0061 µg/mL (≈ 0.011 µM); with MCF7, 0.012 µg/mL (≈ 0.0217 µM).

`C[C@@H]1O[C@@H](O[C@H]2CC[C@]3(C=O)[C@H]4CC[C@]5(C)[C@@H](C6=CC(=O)OC6)CC[C@]5(O)[C@@H]4CC[C@]3(O)C2)[C@H](O)[C@H](O)[C@H]1O[C@@H]1O[C@H](CO)[C@@H](O)[C@H](O)[C@H]1O` [CONVALLOSIDE]: the EC50 in the experiment with KB came to 0.2 µg/mL (≈ 0.281 µM); in the experiment with PC-3 it was 0.095 µg/mL (≈ 0.133 µM); in experiment [1], 0.2 µg/mL (≈ 0.281 µM); in experiment [2], 0.4 µg/mL (≈ 0.561 µM); in the experiment with 1A9, 0.072 µg/mL (≈ 0.101 µM); with SK-MEL-2, 0.42 µg/mL (≈ 0.589 µM). Moreover, the EC50 in [3] stood at 0.18 µg/mL (≈ 0.253 µM); in the experiment with A549, 0.07 µg/mL (≈ 0.0982 µM); with CAKI-1, 0.071 µg/mL (≈ 0.0996 µM); in the experiment on MCF7, 0.15 µg/mL (≈ 0.21 µM).
